Sampled rows, rich in hits. Any-hit rate of the full collection: about 0.99%.
ABCG2 block: human ABCG2 inhibition, ABCB1 as counter-screen; Q9UNQ0; IgMXP3 cells, JC-1 efflux, flow cytometry; inhibition, % at 6.6 µM; 0.1% of 190,000 active;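 active = inhibition above 80%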;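 note: 0% = DMSO and 100% = nicardipine control wells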
Target sequence (Q9UNQ0 whole entry, looked up): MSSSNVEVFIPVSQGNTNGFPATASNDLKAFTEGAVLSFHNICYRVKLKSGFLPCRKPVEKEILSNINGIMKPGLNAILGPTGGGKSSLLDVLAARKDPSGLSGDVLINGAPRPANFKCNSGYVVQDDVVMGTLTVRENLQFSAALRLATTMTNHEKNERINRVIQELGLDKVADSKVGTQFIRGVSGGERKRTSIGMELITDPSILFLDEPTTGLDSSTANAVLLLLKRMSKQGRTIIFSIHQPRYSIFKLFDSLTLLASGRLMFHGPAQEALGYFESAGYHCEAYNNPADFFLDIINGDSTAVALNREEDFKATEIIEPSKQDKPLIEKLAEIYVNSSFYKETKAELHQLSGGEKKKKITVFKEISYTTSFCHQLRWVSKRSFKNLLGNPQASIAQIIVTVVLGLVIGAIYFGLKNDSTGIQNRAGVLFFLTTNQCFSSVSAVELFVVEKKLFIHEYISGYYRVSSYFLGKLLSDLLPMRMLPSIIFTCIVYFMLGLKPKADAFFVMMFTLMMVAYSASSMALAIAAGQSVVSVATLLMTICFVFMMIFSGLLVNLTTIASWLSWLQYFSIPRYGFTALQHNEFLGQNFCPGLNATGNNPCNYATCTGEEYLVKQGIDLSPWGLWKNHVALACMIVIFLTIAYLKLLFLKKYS
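Read-out basis: Efflux inhibition in percent versus controls | Test system: ABCG2 IgMXP3 and barcoded ABCB1 CCRF-Adr cell mix | Quantity: 3 million cells/mL in well | Schedule: 10 min at 25 °C | Control set: Nicardipine as high control, DMSO as low control | Reagent: JC-1 as fluorescent efflux pump substrate | Signal: Flow cytometry of retained JC-1 fluorescence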
Insulin prom up: MIN6 insulin promoter up-regulation; z-score at 5 µM; MIN6 insulin promoter-GFP reporter, high-content imaging; hits give high values; 0.3% of 190,000 active;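 active = z-score above 3 at 5 µM with at least 500 cells counted in the well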
GRK2 aptamer HTS: inhibitors of human GRK2 displacing RNA aptamer; P25098; bead flow cytometry, FAM-aptamer displacement from GRK2; inhibition of aptamer binding, % at 10 µM; 0.59% of 330,000 active; AID 488847;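 active = inhibition of aptamer binding above 40%, roughly 3 SD of noise, on plates passing a quality check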;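 note: median bead fluorescence of bound FAM aptamer so fluorescent compounds give negative values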
DDE Tn7 FP inh: DD(E)-Tn7 binding inhibition, primary FP screen; P02675; FP displacement of FITC-Tn7 peptide from fibrin DD(E); 0% = median of compound wells per plate; inhibition, % at 8.3 µM; 0.13% of 370,000 active; AID 720508;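 active = inhibition above the mean of compounds falling within the control limits plus 3 SD of them, cut at about 14% in these data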;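 note: 0% = plate median of compound wells and 100% = 10 µM Aha-Tn7 peptide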
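system = human fibrin DD(E) protein | quantity = DD(E) 2 µM final | medium = Tris/NaCl/CaCl2 buffer, pH 7.8 | also added = labelled Tn7 tracer, 0.1 µM | compound dosing = single point at 8.3 µM | timing = compound with protein 10 min, then 3 h after probe, room temperature | signal = FP measurement | benchmarks = Aha-Tn7 high control | repeats = one replicate per compound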
DDE Tn6 FP inh: inhibitors of Tn6 peptide binding to human fibrin DD(E). P02675. Fibrin DD(E) TRITC-Tn6 fluorescence polarization displacement. inhibition, % at 8.3 µM. 0.21% of 370,000 active;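 active = inhibition above a per-campaign cutoff: mean of compounds within control limits plus 3 SD, cut at about 15% in these data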;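 note: 0% = median of all compound wells on the plate and 100% = blocking peptide control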
ABCB1 block: human ABCB1 inhibition, ABCG2 as counter-screen. CCRF-Adr cells, JC-1 efflux, flow cytometry. inhibition, % at 6.6 µM. 0.067% of 190,000 active; in the data active = inhibition above about 40%;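 note: 0% = vehicle and 100% = reference inhibitor; higher value means more JC-1 retained so stronger ABCB1 efflux block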
GRK2 inh confirm: human GRK2 inhibition confirmation, cherry pick 1. shares compounds with GRK2 aptamer HTS. bead-bound GRK2, FAM-aptamer displacement, flow cytometry. aptamer displacement, % at 10 µM. 4% of 2,000 active;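 active = aptamer displacement above 40%, near three times the noise of non-fluorescent compounds, on plates passing quality checks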;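 note: negative values mostly reflect intrinsic compound fluorescence rather than true enhancement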
FAM quench CP1: aptamer fluorescence quenching in GRK2 counter-screen; shares compounds with GRK2 aptamer HTS; Carboxyfluorescein RNA aptamer on beads, flow cytometry quenching; hits give low values; fluorescence response (% of DMSO), % at 10 µM; 2,000 tested, under 10 active; AID 504580;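 active = compounds that quench the bead-bound fluorescent RNA probe, cutting fluorescence to under half of the solvent control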;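 note: counterscreen run without GRK2 so only probe quenching by compound is measured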
GRK2 CP2: human GRK2 inhibition confirmation, cherry pick 2; shares compounds with GRK2 aptamer HTS; bead-bound GRK2, FAM-aptamer displacement, flow cytometry; inhibition of aptamer binding, % at 10 µM; 360 tested, under 10 active; AID 504782;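 active = inhibition of aptamer binding above 40%, about triple the noise seen with nonglowing compounds, on plates passing quality control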;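 note: negative values mostly come from compounds that fluoresce themselves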
FAM quench SP: quenches fluorescent RNA aptamer, GRK2 hit artifact; shares compounds with GRK2 aptamer HTS; carboxyfluorescein RNA aptamer beads, flow cytometry quenching; hits give low values; fluorescence response vs DMSO, % at 10 µM; 360 tested, under 10 active; AID 588494;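 active = response vs DMSO under 50%, meaning signal dropped by over half, treated as fluorescence quencher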;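 note: labelled aptamer on streptavidin beads without GRK2 as a quench counter-screen; 100% = bead fluorescence of DMSO wells and lower means quenching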
* hit, by the source's call; nt = no result given.

SMILES	ABCG2 block	Insulin prom up	GRK2 aptamer HTS	DDE Tn7 FP inh	DDE Tn6 FP inh	ABCB1 block	GRK2 inh confirm	FAM quench CP1	others
COc1ccc(OC)c(NC(=O)COC(=O)c2c3c(nc4ccccc24)CCCC3)c1	14	-0.34	73*	-8	3	4	2	97
O=C(COC(=O)c1cccc(OC(F)F)c1)Nc1ncccn1	nt	nt	39	1	-7	nt	10	96
COc1cccc(Cn2cc(COC(=O)NCCc3ccccc3)nn2)c1	nt	nt	nt	8	8	nt	nt	nt
COCCN1CN(S(=O)(=O)c2ccc(Cl)cc2)c2nc3ccccc3nc21	1	-0.57	2	-3	0	1	nt	nt
Cn1cnnc1SCC(=O)Nc1ccccc1Oc1ccccc1	0	-0.33	50*	3	2	0	1	94
COc1cccc(N2CCN(C(=O)CSc3nc4ncccc4[nH]3)CC2)c1	nt	nt	nt	1	2	nt	nt	nt
O=C(CCN1C(=O)c2ccccc2C1=O)Nn1cnnc1	3	-0.8	52*	-3	0	0	2	94
O=C(NCc1ccccc1)C1(C(=O)C2CC2)CC(c2ccccn2)=NO1 (centres undefined)	nt	nt	nt	7	5	nt	nt	nt
Cn1c(=O)c2c(ncn2CC(=O)N2CCc3ccccc3C2)n(C)c1=O	1	-0.44	58*	1	-4	0	2	102
O=C(Nc1nnc(SCc2c(Cl)cccc2Cl)s1)c1ccc2ncsc2c1	-1	-0.11	nt	nt	nt	-1	nt	nt
Cc1ccc(NC(=O)Cn2nnc(-c3ccccc3F)n2)c(C)c1	nt	nt	nt	-1	3	nt	nt	nt
CC(=O)Nc1nc(-c2ccccc2)cc(-c2ccco2)c1C#N	nt	nt	80*	-6	-3	nt	-4	99
Cc1ccc(S(=O)(=O)N2CCCNCC2)cc1	nt	nt	2	-8	2	nt	nt	nt
Cc1cccc(NC(=O)CSc2c3c(nc4ccccc24)CCC3)n1	14	-0.32	0	0	-2	6	nt	nt	GRK2 CP2=18;FAM quench SP=98
O=S1(=O)c2ccccc2-c2c(nnn2Cc2ccccc2)CN1C1CC1	nt	nt	nt	-8	6	nt	nt	nt
Cc1noc(/C=C/N(C)C)c1S(=O)(=O)N1CCCC(C(=O)NCc2ccc(Cl)cc2)C1 (centres undefined)	3	-0.41	2	-1	0	1	nt	nt
CN1C(=O)c2cc(NC(=O)Nc3ccccc3)ccc2OC[C@H]2O[C@@H](CC(=O)NC3CCC3)CC[C@@H]21	nt	nt	nt	-4	-4	nt	nt	nt
CCOc1cc(N2CCOCC2)c(OCC)cc1NC(=O)c1cccc(S(=O)(=O)N2CCOCC2)c1	nt	nt	30	-4	0	nt	1	97
Cc1cccc(N(CC(N)=O)S(C)(=O)=O)c1C	1	0.38	23	-1	-3	1	2	97
CCOc1ccc2nc(NS(=O)(=O)c3ccc4c(c3)n(C)c(=O)n4C)sc2c1	1	-1.2	61*	4	-2	0	-4	95
N#C/C(=C\c1ccc(O)c(O)c1)C(=O)N1CCCC1	3	-0.27	0	-4	-2	0	nt	nt
Cc1ccc(N(CC(=O)Nc2ccccc2-c2ccccc2)S(=O)(=O)c2ccccc2)c(C)c1	3	nt	40	2	-3	3	-3	106
COc1cc(NC(=O)NS(=O)(=O)c2ccc(C)cc2)cc(OC)c1	1	1.2	0	-9	-14	1	nt	nt
NC(=O)c1ccsc1NC(=O)COC(=O)CNC(=O)c1ccc(F)cc1	nt	nt	55*	-3	3	nt	-1	104
CCCN(CCC)CCCNC(=O)c1ccc2c(c1)N(CC)C(=O)c1ccccc1S2=O (centres undefined)	29	0.22	4	3	-6	6	nt	nt
SMILES	ABCG2 block	Insulin prom up	GRK2 aptamer HTS	DDE Tn7 FP inh	DDE Tn6 FP inh	ABCB1 block	GRK2 inh confirm	FAM quench CP1	others
Cc1c(NS(=O)(=O)c2ccc3[nH]c(=O)[nH]c3c2)c(=O)n(-c2ccccc2)n1C	3	-0.46	75*	0	-2	1	1	106
COC(=O)C1CN(Cc2cn(CCOC(C)=O)nn2)CCS(=O)(=O)N1Cc1ccc(OC)cc1 (centres undefined)	nt	nt	nt	-7	1	nt	nt	nt
C[C@@H]1COc2cc(Br)ccc2S(=O)(=O)N1Cc1cn(CC2CCCCC2)nn1	nt	nt	nt	-6	1	nt	nt	nt
CCOC(=O)[C@@]12CCCC=C1N(CCc1ccc(Cl)cc1)C(=O)[C@H]2CC(=O)N1CCCC1	nt	nt	nt	0	3	nt	nt	nt
Cc1ccc(CNC(=O)C2CCCN(S(=O)(=O)c3c(C)noc3/C=C/N(C)C)C2)cc1 (centres undefined)	nt	0.17	nt	-8	-5	nt	-2	102
COc1ccc(CN(C)C(=O)C2CCCN(c3nc4ccccc4o3)C2)cc1 (centres undefined)	nt	nt	nt	1	2	nt	nt	nt
CC(=O)NCCNc1nc2c(-c3cccc(C)c3)nnn2c2ccccc12	nt	nt	65*	9	0	nt	15	105
O=C(Cc1cc(C(=O)O)c2ccccc2n1)Nc1ccccc1	2	-0.06	0	5	3	-1	nt	nt
C[C@@H]1[C@@H](O)C[C@@]2(C[C@H](O)c3cc(F)ccc3O2)O[C@H]1c1ccccc1Cl	nt	nt	nt	-5	-1	nt	nt	nt
Cc1ccc(C(=O)ON=C2CCN(S(=O)(=O)c3ccccc3)CC2)cc1	7	nt	0	0	-5	1	nt	nt
CCOC(=O)[C@]12CCCCC/C=C\1N(Cc1ccc(OC)cc1)C(=O)[C@H]2CC(=O)N1CCN(C(=O)C2CC2)CC1	nt	nt	nt	4	0	nt	nt	nt
Clc1ccc(CNC2CCN(Cc3ccccc3)CC2)cc1	nt	nt	3	6	4	nt	nt	nt
COCCNC(=O)c1ccc(Cl)c(S(=O)(=O)Nc2cccc(C)c2C)c1	nt	nt	65*	0	0	nt	nt	nt	GRK2 CP2=22;FAM quench SP=99
C=CCOC/C=C/C#CCN(Cc1ccc(OC)cc1OC)C(=O)Nc1ccccc1	nt	nt	nt	-1	2	nt	nt	nt
S=C(N=Nc1ccccc1)NNc1ccccc1	0	nt	42*	-3	-4	0	-5	98
CCC[C@H]1[C@@H](NC(=O)c2cccnc2)CC[C@@]23CCCN2C(=O)CCC[C@@H]13	nt	nt	nt	6	-3	nt	nt	nt
Cc1sc2nc(SCC(=O)N3CCOCC3)[nH]c(=O)c2c1-c1ccccc1	nt	nt	93*	0	-8	nt	nt	nt	GRK2 CP2=4;FAM quench SP=100
